Assays:
[1] = system: A-375; test: Antiproliferation activity against human A375P cells after 48 hrs by MTT assay in presence of fetal bovine serum; format: functional, cell-based; settings: A-375, 48 h
How it was run: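 A375P cells kept in DMEM with 10% FBS and 1% penicillin/streptomycin at 37 °C, 5% CO2. Plated at 5 × 10³ cells/well, left 24 h, then given 12 concentrations (3-fold serial dilution) for 48 h. Viability read by MTT reduction at 590 nm. IC50 from the dose-response curve; each compound tested in triplicate.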

[2] = system: NIH3T3; test: Antiproliferation activity against mouse NIH/3T3 cells after 48 hrs by MTT assay in presence of bovine calf serum; format: cell-based; settings: NIH3T3, 48 h
[3] = system: SK-MEL-2; test: Antiproliferation activity against human SK-MEL-2 cells after 48 hrs by SRB assay; format: functional, cell-based; settings: SK-MEL-2, 48 h
How it was run: (§1)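 Run by the NCI. Cells grown in RPMI 1640 with 5% FBS and 2 mM glutamine, plated at 5000–40,000 cells/well by doubling time, and left 24 h at 37 °C, 5% CO2. Time-zero plates fixed with TCA. Drug (DMSO stock) given at five concentrations for 48 h. Cells fixed with cold TCA (final 10%), stained with 0.4% SRB, and read at 515 nm. IC50 taken as 50% reduction in net protein increase versus control.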

[4] = system: SK-MEL-5; test: Antiproliferation activity against human SK-MEL-5 cells after 48 hrs by SRB assay; format: functional, cell-based; settings: SK-MEL-5, 48 h; how it was run: as §1
[5] = system: UACC-62; test: Antiproliferation activity against human UACC62 cells after 48 hrs by SRB assay; format: functional, cell-based; settings: UACC-62, 48 h; how it was run: as §1
[6] = system: LOX IMVI; test: Antiproliferation activity against human LOXIMVI cells after 48 hrs by SRB assay; format: functional, cell-based; how it was run: as §1
[7] = system: Malme-3M; test: Antiproliferation activity against human MALME-3M cells after 48 hrs by SRB assay; format: functional, cell-based; how it was run: as §1
[8] = system: M14; test: Antiproliferation activity against human M14 cells after 48 hrs by SRB assay; format: functional, cell-based; settings: M14, 48 h; how it was run: as §1
[9] = system: MDA-MB-435; test: Antiproliferation activity against human MDA-MB-435 cells after 48 hrs by SRB assay; format: functional, cell-based; settings: MDA-MB-435, 48 h; how it was run: as §1
[10] = system: SK-MEL-28; test: Antiproliferation activity against human SK-MEL-28 cells after 48 hrs by SRB assay; format: functional, cell-based; settings: SK-MEL-28, 48 h; how it was run: as §1
[11] = system: UACC-257; test: Antiproliferation activity against human UACC257 cells after 48 hrs by SRB assay; format: functional, cell-based; settings: UACC-257, 48 h; how it was run: as §1

| Structure (SMILES) | IC50 [1] | IC50 [2] | other results |
| --- | --- | --- | --- |
| Cc1cc(NC(=O)c2ccc(N3CCOCC3)c(C(F)(F)F)c2)ccc1-n1ccc2c(NC(=O)c3ccccc3)nccc21 | > 10000 nM | – | – |
| O=C(Nc1ccc(-n2ccc3c(NC(=O)c4ccccc4)nccc32)cc1)Nc1cccc(Cl)c1Cl | > 10000 nM | – | – |
| O=C(Nc1ccc(-n2ccc3c(NC(=O)c4ccccc4)nccc32)cc1)Nc1ccc(Cl)c(Cl)c1 | 200 nM | 11.5 µM | – |
| O=C(Nc1ccc(-n2ccc3c(NC(=O)c4ccccc4)nccc32)cc1)Nc1cccc(C(F)(F)F)c1 | 7000 nM | – | – |
| O=C(Nc1ccc(-n2ccc3c(NC(=O)c4ccccc4)nccc32)cc1)Nc1ccc(Cl)c(C(F)(F)F)c1 | 2400 nM | – | – |
| O=C(Nc1ccc(-n2ccc3c(NC(=O)c4ccccc4)nccc32)cc1)Nc1cc(C(F)(F)F)cc(C(F)(F)F)c1 | 1800 nM | – | – |
| Cc1cc(NC(=O)Nc2cccc(Cl)c2Cl)ccc1-n1ccc2c(NC(=O)c3ccccc3)nccc21 | > 10000 nM | – | – |
| CCN1CCN(Cc2ccc(NC(=O)Nc3ccc(-n4ccc5c(NC(=O)c6ccccc6)nccc54)cc3)cc2C(F)(F)F)CC1 | 95 nM | 0.98 µM | IC50 [3]: 3620 nM; IC50 [4]: 764 nM; IC50 [5]: 1270 nM; IC50 [6]: 481 nM; IC50 [7]: 1.54 µM; IC50 [8]: 1220 nM; IC50 [9]: 894 nM; IC50 [10]: 1290 nM; IC50 [11]: 1590 nM |
| Nc1nccc2c1ccn2-c1ccc(NC(=O)Nc2cccc(C(F)(F)F)c2)cc1 | 5400 nM | – | – |
| Nc1nccc2c1ccn2-c1ccc(NC(=O)Nc2ccc(Cl)c(C(F)(F)F)c2)cc1 | 8000 nM | – | – |
| O=C(Nc1ccc(-n2ccc3c(NC(=O)c4ccccc4)nccc32)cc1)c1cccc(C(F)(F)F)c1 | 100 nM | 0.05 µM | – |
| O=C(Nc1ccc(-n2ccc3c(NC(=O)c4ccccc4)nccc32)cc1)c1ccc(Cl)c(C(F)(F)F)c1 | 16.4 nM | 5.65 µM | – |
| Cc1cn(-c2cc(C(=O)Nc3ccc(-n4ccc5c(NC(=O)c6ccccc6)nccc54)cc3)cc(C(F)(F)F)c2)cn1 | 800 nM | 5.57 µM | – |
| O=C(Nc1ccc(-n2ccc3c(NC(=O)c4ccccc4)nccc32)cc1)c1ccc(N2CCOCC2)c(C(F)(F)F)c1 | 7 nM | 1.74 µM | IC50 [3]: 637 nM; IC50 [4]: 138 nM; IC50 [5]: 485 nM; IC50 [6]: 45.6 nM; IC50 [7]: 11.5 µM; IC50 [8]: 763 nM; IC50 [9]: 119 nM; IC50 [10]: 292 nM; IC50 [11]: 1980 nM |
| O=C(Nc1ccc(-n2ccc3c(NC(=O)c4ccccc4)nccc32)cc1)c1cc(N2CCOCC2)cc(C(F)(F)F)c1 | 300 nM | 0.27 µM | – |
| Cc1cc(NC(=O)c2cccc(C(F)(F)F)c2)ccc1-n1ccc2c(NC(=O)c3ccccc3)nccc21 | > 10000 nM | – | – |
| Cc1cc(NC(=O)c2ccc(Cl)c(C(F)(F)F)c2)ccc1-n1ccc2c(NC(=O)c3ccccc3)nccc21 | 2700 nM | – | – |
| O=C(Nc1nccc2c1ccn2-c1ccc(NC(=O)c2ccc(-c3cc(C(F)(F)F)ccc3Cl)o2)cc1)c1ccccc1 | 1000 nM | 15.9 µM | – |
| Nc1nccc2c1ccn2-c1ccc(NC(=O)c2ccc(Cl)c(C(F)(F)F)c2)cc1 | 3800 nM | – | – |
| Nc1nccc2c1ccn2-c1ccc(NC(=O)c2ccc(N3CCOCC3)c(C(F)(F)F)c2)cc1 | 6200 nM | – | – |
| CNC(=O)c1cc(Oc2ccc(NC(=O)Nc3ccc(Cl)c(C(F)(F)F)c3)cc2)ccn1 [SORAFENIB] | 5600 nM | 24.8 µM | – |
